Peptide text beside a SMILES is read from it. * marks the point of attachment. Hydrocinnamoyl = O=C(CCc1ccccc1)*; Undecanoyl = CCCCCCCCCCC(=O)*; Cbz = O=C(OCc1ccccc1)*; NHBn = c1ccc(CN*)cc1

One may read the inhibition as the relative decrease from the control value, in per cent.

The species entered for the experiment is Rattus norvegicus. Put plainly: Inhibition of rat recombinant Rab geranylgeranyltransferase at 100 uM in presence of canine Rab7 and rat REP1 NBD-FPP based continuous fluorimetric assay. The procedure, abridged:
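Continuous fluorometric assay in 96/384-well format: 3 μM Rab7, 3 μM REP1, 9 μM NBD-FPP and 400 nM RabGGTase, with or without inhibitor. […] IC50 was calculated from three independent measurements.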
`O=C(CNC(=O)[C@H](Cc1ccc(O)cc1)NC(=O)c1ccc(F)cc1)N[C@@H](Cc1ccc(O)cc1)C(=O)NC1CCCCC1`: the inhibition came out at 74%.

With `CCCCCCCCCCCOc1ccc(C(=O)N[C@@H](Cc2ccc(O)cc2)C(=O)N[C@@H](Cc2ccc(O)cc2)C(=O)N[C@@H](Cc2c[nH]cn2)C(=O)O)cc1`, the inhibition came out at 102%.

Take `NCCCC[C@H](NC(=O)c1coc(-c2ccccc2)n1)C(=O)NCC(=O)N[C@@H](Cc1ccc(O)cc1)C(=O)O`: the inhibition came out at 100%.

As to `CCOC(=O)[C@H](CCC(N)=O)NC(=O)[C@H](Cc1ccccc1)NC(=O)[C@H](C)NC(=O)CCc1ccccc1` (Hydrocinnamoyl-Ala-Phe-Gln-OEt), the inhibition came out at 107%.

On to `CC(=O)Nc1cc(C(=O)N2CCC[C@@H]2C(=O)N[C@@H](C(=O)N[C@@H](CCC(N)=O)C(=O)NN)C(C)C)ccc1[N+](=O)[O-]`, for which the inhibition came to 77%.

For `CC(C)C[C@H](NC(=O)[C@H](COC(C)(C)C)NC(=O)[C@H](Cc1ccccc1)NC(=O)CCc1ccccc1)C(N)=O`, the inhibition was 96%.

In the case of `O=C(N[C@@H](CO)C(=O)N[C@@H](Cc1ccccc1)C(=O)N[C@@H](CO)C(=O)O)C(Br)C(Br)c1ccc(F)cc1` (stereo partly specified), the inhibition is 92%.

Consider `COC(=O)[C@H](CC(C)C)NC(=O)[C@H](CO)NC(=O)[C@H](Cc1ccccc1)NC(=O)CCc1ccccc1`, for which the inhibition stood at 69%.

Consider `C[C@@H](NC(=O)CCc1ccccc1)C(=O)N[C@@H](Cc1ccccc1)C(=O)N[C@@H](CCC(=O)O)C(=O)Nc1cccc(Br)n1`, for which the inhibition was found to be 100%.

Consider `COC(=O)[C@H](CO)NC(=O)[C@H](Cc1ccccc1)NC(=O)[C@H](CO)NC(=O)C(Br)C(Br)c1ccc(F)cc1` (stereo partly specified), for which the inhibition was found to be 80%.

Consider `CCCCCCCCCCCOc1ccc(C(=O)N[C@@H](Cc2ccc(O)cc2)C(=O)N[C@@H](Cc2ccc(O)cc2)C(=O)N[C@@H](Cc2ccc(O)cc2)C(=O)NCc2ccc(F)cc2F)cc1`, for which the inhibition is 99%.

`C[C@H](NC(=O)/C=C/c1ccc(F)cc1)C(=O)NCC(=O)N[C@@H](Cc1ccc(O)cc1)C(=O)NC1CCCCC1`: the inhibition came to 11%.

For the compound `CCCCCCCCCCC(=O)N[C@@H](Cc1ccc(O)cc1)C(=O)N[C@@H](Cc1c[nH]cn1)C(=O)N[C@@H](Cc1c[nH]cn1)C(=O)Nc1ccccn1`, the inhibition turned out to be 64%.

With `CN(C(=O)[C@@H](Cc1c[nH]cn1)NC(=O)OCc1ccccc1)[C@@H](Cc1ccc(O)cc1)C(=O)N[C@@H](Cc1ccccc1)C(=O)O`, the inhibition is 34%.

`NCCOC(=O)[C@H](Cc1ccc(O)cc1)NC(=O)CNC(=O)[C@H](Cc1c[nH]cn1)NC(=O)OCc1ccccc1`: the inhibition was found to be 101%.

Turning to `O=C(N[C@@H](CO)C(=O)N[C@@H](Cc1ccccc1)C(=O)N[C@@H](CO)C(=O)Nc1ccc(F)cc1F)C(Br)C(Br)c1ccc(F)cc1` (stereo partly specified), the inhibition is 94%.

Take `CCC(C)OC(=O)[C@H](CCC(N)=O)NC(=O)[C@H](Cc1ccccc1)NC(=O)[C@@H](C)NC(=O)CCc1ccccc1` (stereo partly specified): the inhibition turned out to be 83%.

Regarding `O=C(N[C@@H](Cc1ccc(O)cc1)C(=O)N[C@@H](Cc1ccc(O)cc1)C(=O)N[C@@H](Cc1ccc(O)cc1)C(=O)OCCCl)c1ccc(F)cc1F`, the inhibition worked out at 71%.

On to `CCCCCCCCCCCCCC(=O)OC[C@H](NC(=O)CNC(=O)[C@H](Cc1ccccc1)NC(=O)c1coc(-c2ccccc2)n1)C(=O)O`, for which the inhibition worked out at 38%.

As for `O=C(N[C@@H](Cc1ccc(O)cc1)C(=O)N[C@@H](Cc1ccc(O)cc1)C(=O)N[C@@H](Cc1ccc(O)cc1)C(=O)O)c1ccc(F)cc1F`, the inhibition was 106%.

With `CCCCCCCCCCCCCCCCNC(=O)[C@H](Cc1ccc(O)cc1)NC(=O)CNC(=O)[C@H](Cc1ccc(O)cc1)NC(=O)c1ccc(F)cc1`, the inhibition was 89%.

Regarding `NC(=O)CC[C@H](NC(=O)[C@H](Cc1ccccc1)NC(=O)[C@H](CO)NC(=O)CCc1ccccc1)C(=O)Nc1ccc(F)cc1`, the inhibition turned out to be 88%.

`COC(=O)[C@H](Cc1ccccc1)NC(=O)[C@H](CC(C)C)NC(=O)[C@@H]1CCCN1C(=O)/C=C/c1ccccc1`: the inhibition was 79%.

Consider `CC(C)C[C@H](NC(=O)[C@H](COC(C)(C)C)NC(=O)[C@H](Cc1ccccc1)NC(=O)c1ccc(-c2ccccc2)cc1)C(N)=O`, for which the inhibition is 48%.

On to `CC#CCOC(=O)[C@H](Cc1ccccc1)NC(=O)CNC(=O)[C@@H]1CCCN1C(=O)/C=C/c1ccccc1`, for which the inhibition turned out to be 69%.

Consider `C=CCOC(=O)[C@H](Cc1cn(C(c2ccccc2)(c2ccccc2)c2ccccc2)cn1)NC(=O)[C@H](Cc1ccccc1)NC(=O)CNC(=O)c1coc(-c2ccccc2)n1`, for which the inhibition was 55%.

As to `C[C@@H](O)[C@H](NC(=O)/C=C/c1ccccc1)C(=O)N[C@@H](Cc1ccccc1)C(=O)N[C@@H](CCC(N)=O)C(=O)O`, the inhibition came out at 83%.

With `O=C(CCc1ccccc1)N[C@@H](CO)C(=O)N[C@@H](Cc1ccccc1)C(=O)N[C@@H](CO)C(=O)NCc1ccccc1` (Hydrocinnamoyl-Ser-Phe-Ser-NHBn), the inhibition is 95%.

For `CCCCCCCCCCCCCCCC(=O)N[C@@H](Cc1ccc(O)cc1)C(=O)N[C@@H](Cc1ccc(O)cc1)C(=O)N[C@@H](Cc1ccc(O)cc1)C(=O)Nc1ccc(F)cc1F`, the inhibition was determined as 82%.

Consider `C[C@H](NC(=O)[C@@H](NC(=O)c1ccc(-c2ccccc2)cc1)[C@@H](C)O)C(=O)N[C@@H](CCC(N)=O)C(=O)Nc1nccs1`, for which the inhibition stood at 108%.

With `COC(=O)CNC(=O)[C@H](CO)NC(=O)[C@H](Cc1ccccc1)NC(=O)C1COC(c2ccccc2)=N1` (stereo partly specified), the inhibition stood at 114%.

Turning to `C[C@@H](NC(=O)CCc1ccccc1)C(=O)N[C@@H](Cc1ccccc1)C(=O)N[C@@H](CCC(N)=O)C(N)=O`, the inhibition came out at 95%.

On to `O=C(N[C@@H](Cc1ccccc1)C(=O)N[C@@H](Cc1ccccc1)C(=O)N[C@@H](Cc1ccc(O)cc1)C(=O)O)OCc1ccccc1` (Cbz-Phe-Phe-Tyr-OH), for which the inhibition was 9%.

`COC(=O)[C@H](CO)NC(=O)CNC(=O)[C@H](CO)NC(=O)/C=C/c1ccc(F)cc1`: the inhibition came out at 63%.

As for `CCCCCCCCCCCOc1ccc(C(=O)N[C@@H](Cc2ccc(O)cc2)C(=O)N[C@@H](Cc2ccc(O)cc2)C(=O)N[C@@H](Cc2ccc(O)cc2)C(=O)N(C)OC)cc1`, the inhibition was 75%.

`CCCCCCCCCCC(=O)N[C@@H](Cc1c[nH]cn1)C(=O)N[C@@H](Cc1c[nH]cn1)C(=O)N[C@@H](Cc1ccc(O)cc1)C(=O)OC` (Undecanoyl-His-His-Tyr-OMe): the inhibition is 64%.

In the case of `CCCCCCCCCCCOc1ccc(C(=O)N[C@@H](Cc2ccc(O)cc2)C(=O)N[C@@H](Cc2ccc(O)cc2)C(=O)N[C@@H](Cc2ccc(O)cc2)C(=O)Nc2ccc(F)cc2F)cc1`, the inhibition amounted to 101%.

For `COC(=O)[C@H](CO)NC(=O)[C@H](Cc1ccccc1)NC(=O)[C@H](CO)NC(=O)/C=C/c1ccc(F)cc1`, the inhibition worked out at 98%.

`CCCCCCCCCCCC(=O)N[C@@H](Cc1ccc(O)cc1)C(=O)N[C@@H](Cc1c[nH]cn1)C(=O)N[C@@H](Cc1c[nH]cn1)C(=O)N(C)CCc1ccccn1`: the inhibition was 54%.

Turning to `CCCCCCCCCCCCCC(=O)OC[C@H](NC(=O)[C@H](Cc1ccccc1)NC(=O)[C@H](CCCCNC(=O)c1csc(-c2cccnc2)n1)NC(=O)c1csc(-c2cccnc2)n1)C(=O)O`, the inhibition worked out at 67%.

As for `CCCCCCCCCCCOc1ccc(C(=O)N[C@@H](Cc2c[nH]cn2)C(=O)N[C@@H](Cc2ccc(O)cc2)C(=O)N[C@@H](Cc2ccccc2)C(N)=O)cc1`, the inhibition was found to be 81%.

For `O=C(N[C@@H](CO)C(=O)N[C@@H](Cc1ccccc1)C(=O)N[C@@H](CO)C(=O)OCCCl)C(Br)C(Br)c1ccc(F)cc1` (stereo partly specified), the inhibition was determined as 98%.

As to `O=C(N[C@@H](Cc1ccc(O)cc1)C(=O)N[C@@H](Cc1ccc(O)cc1)C(=O)N[C@@H](Cc1ccc(O)cc1)C(=O)NCc1ccccc1)c1ccc(F)cc1F`, the inhibition came to 70%.

Consider `O=C(CCNC(=O)[C@H](Cc1c[nH]cn1)NC(=O)OCc1ccccc1)N[C@@H](Cc1ccc(O)cc1)C(=O)O`, for which the inhibition was 90%.

For `O=C(CNC(=O)c1coc(-c2ccccc2)n1)N[C@@H](Cc1cn(C(c2ccccc2)(c2ccccc2)c2ccccc2)cn1)C(=O)N[C@@H](Cc1cn(C(c2ccccc2)(c2ccccc2)c2ccccc2)cn1)C(=O)O`, the inhibition was 91%.

On to `CC(C)C[C@H](NC(=O)/C=C/c1ccccc1)C(=O)N[C@@H](Cc1ccccc1)C(=O)N[C@@H](Cc1ccccc1)C(=O)Nc1ccc([N+](=O)[O-])cc1Cl`, for which the inhibition was 104%.

Turning to `CC(C)(C)Oc1ccc(C[C@H](NC(=O)c2coc(-c3ccccc3)n2)C(=O)NCC(=O)N[C@@H](Cc2ccccc2)C(=O)O)cc1`, the inhibition turned out to be 82%.

As for `CC[C@H](C)[C@H](NC(=O)c1ccc(-c2ccccc2)cc1)C(=O)N[C@@H](C(=O)N[C@@H](CCC(N)=O)C(=O)OCCCl)C(C)C`, the inhibition is 89%.

`COC(=O)[C@H](Cc1ccc(O)cc1)NC(=O)CCNC(=O)[C@H](Cc1c[nH]cn1)NC(=O)OCc1ccccc1`: the inhibition was 72%.

For `CCCCCCCCCCCCCC(=O)OC[C@H](NC(=O)[C@@H]1CCCN1C(=O)[C@H](CCC(N)=O)NC(=O)c1coc(-c2ccccc2)n1)C(=O)O`, the inhibition amounted to 36%.

Regarding `O=C(/C=C/c1ccc(F)cc1)N[C@@H](CO)C(=O)N[C@@H](Cc1ccccc1)C(=O)N[C@@H](CO)C(=O)Nc1ccc(F)cc1F`, the inhibition came out at 92%.

On to `O=C(CCc1ccc(F)cc1)N[C@@H](Cc1ccc(O)cc1)C(=O)NCC(=O)N[C@@H](Cc1ccc(O)cc1)C(=O)Nc1ccc(F)cc1`, for which the inhibition was 80%.

For the compound `NC(=O)[C@H](CO)NC(=O)CNC(=O)[C@H](CO)NC(=O)CCc1ccccc1` (Hydrocinnamoyl-Ser-Gly-Ser-NH2), the inhibition stood at 85%.

Regarding `COC(=O)[C@H](Cc1ccc(O)cc1)NC(=O)CNC(=O)[C@H](Cc1c[nH]cn1)NC(=O)OCc1ccccc1` (Cbz-His-Gly-Tyr-OMe), the inhibition was determined as 70%.

As for `CCCCCCCCCCCOc1ccc(C(=O)N[C@@H](Cc2ccc(O)cc2)C(=O)N[C@@H](Cc2ccc(O)cc2)C(=O)N[C@@H](Cc2ccc(O)cc2)C(=O)O)cc1`, the inhibition turned out to be 106%.

Consider `O=C(N[C@@H](Cc1c[nH]cn1)C(=O)N[C@@H](Cc1ccc(O)cc1)C(=O)N[C@@H](Cc1ccccc1)C(=O)O)OCc1ccc(OCc2ccccc2)cc1`, for which the inhibition came out at 53%.

These data come from ChEMBL document CHEMBL1153722, “Design, synthesis, and characterization of peptide-based rab geranylgeranyl transferase inhibitors” (J Med Chem, 2009).
